# Measurements from ChEMBL document CHEMBL3120102, “Structure-based design, synthesis and biological evaluation of novel anthra[1,2-d]imidazole-6,11-dione homologues as potential antitumor agents” (2013).
# Experiments:
# Assay type in all cases: functional
# [1] = test system: HT-29; test: Cytotoxicity against human HT-29 cells assessed as growth inhibition after 48 hrs by SRB assay
# Method in brief: (§1)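 NCI 60-cell-line five-dose screen at […]. Drug exposure was 48 h, followed by sulforhodamine B protein staining. GI50, TGI and LC50 were calculated against a time-zero control and untreated plates, with dose–response curves plotted from log10 concentration.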
# [2] = test system: 786-0; test: Cytotoxicity against human 786-0 cells assessed as growth inhibition after 48 hrs by SRB assay; method in brief: as §1
# [3] = test system: SK-MEL-5; test: Cytotoxicity against human SK-MEL-5 cells assessed as growth inhibition after 48 hrs by SRB assay
# Method in brief: (§2)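 NCI 60-cell-line screen, five-dose stage: each cell line exposed for 48 h to five concentrations spanning five log steps; cellular protein measured by sulforhodamine B colorimetry. A time-zero cell control and plates without drug are used to derive GI50, TGI and LC50 from log-concentration dose-response curves.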
# [4] = test system: K562; test: Cytotoxicity against human K562 cells assessed as growth inhibition after 48 hrs by SRB assay; method in brief: as §1
# [5] = test system: CCRF-CEM; test: Cytotoxicity against human CCRF-CEM cells assessed as growth inhibition after 48 hrs by SRB assay; method in brief: as §1
# [6] = test system: RXF 393; test: Cytotoxicity against human RXF393 cells assessed as growth inhibition after 48 hrs by SRB assay; method in brief: as §2
# [7] = test system: MCF7; test: Cytotoxicity against human MCF7 cells assessed as growth inhibition after 48 hrs by SRB assay; method in brief: as §2
# [8] = test system: CAKI-1; test: Cytotoxicity against human CAKI-1 cells assessed as cell growth at 10 uM after 48 hrs by SRB assay; details: CAKI-1, 48 h, read-out: Activity
# [9] = test system: COLO 205; test: Cytotoxicity against human COLO205 cells assessed as growth inhibition after 48 hrs by SRB assay; method in brief: as §1
# [10] = test system: SNB-19; test: Cytotoxicity against human SNB19 cells assessed as growth inhibition after 48 hrs by SRB assay
# Method in brief: (§3)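 NCI 60-cell-line screen, two stages. Five-dose testing at […]. Cellular protein measured by sulforhodamine B colorimetry after 48 h drug exposure. A time-zero control and drug-free plates are used to derive GI50, TGI and LC50 from dose-response curves plotted as log10 concentration per cell line.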
# [11] = test system: SK-OV-3; test: Cytotoxicity against human SKOV3 cells assessed as growth inhibition after 48 hrs by SRB assay; method in brief: as §2
# [12] = (§4) Cytotoxicity against human OVCAR4 cells assessed as growth inhibition after 48 hrs by SRB assay; details: OVCAR-4, 48 h; method in brief: as §2
# [13] = test system: OVCAR-4; test: as §4; method in brief: as §2
# [14] = test system: SNB-75; test: Cytotoxicity against human SNB75 cells assessed as growth inhibition after 48 hrs by SRB assay; method in brief: as §3
# [15] = test system: SN12C; test: Cytotoxicity against human SN12C cells assessed as growth inhibition after 48 hrs by SRB assay; method in brief: as §3
# [16] = test system: NCI/ADR-RES; test: (§5) Cytotoxicity against human NCI-ADR-RES cells assessed as growth inhibition after 48 hrs by SRB assay; method in brief: as §2
# [17] = as §5; method in brief: as §2
# [18] = test system: DU-145; test: Cytotoxicity against human DU145 cells assessed as growth inhibition after 48 hrs by SRB assay; method in brief: as §1
# [19] = test system: OVCAR-8; test: Cytotoxicity against human OVCAR8 cells assessed as growth inhibition after 48 hrs by SRB assay; method in brief: as §2
# [20] = test system: UACC-62; test: Cytotoxicity against human UACC62 cells assessed as growth inhibition after 48 hrs by SRB assay; method in brief: as §3
# [21] = test system: T47D; test: Cytotoxicity against human T47D cells assessed as growth inhibition after 48 hrs by SRB assay; method in brief: as §3
# [22] = test system: EKVX; test: (§6) Cytotoxicity against human EKVX cells assessed as growth inhibition after 48 hrs by SRB assay; method in brief: as §1
# [23] = as §6; method in brief: as §1
# [24] = test system: A549; test: Cytotoxicity against human A549 cells assessed as growth inhibition after 48 hrs by SRB assay; method in brief: as §1
# [25] = test system: UO-31; test: (§7) Cytotoxicity against human UO31 cells assessed as growth inhibition after 48 hrs by SRB assay; method in brief: as §3
# [26] = as §7; details: UO-31, 48 h; method in brief: as §3
# [27] = test system: NCI-H23; test: Cytotoxicity against human NCI-H23 cells assessed as growth inhibition after 48 hrs by SRB assay; method in brief: as §2
# [28] = test system: SF-539; test: Cytotoxicity against human SF539 cells assessed as growth inhibition after 48 hrs by SRB assay; method in brief: as §2
# [29] = test system: NCI-H460; test: Cytotoxicity against human NCI-H460 cells assessed as growth inhibition after 48 hrs by SRB assay; method in brief: as §2
structure (smiles),measurement,setting,value
CN(C)CCCSc1nc2ccc3c(c2[nH]1)C(=O)c1ccccc1C3=O,growth inhibition (GI),[1],Dose-dependent effect
same,GI50,"[1]; HT-29, 48 h",1.04 µM
same,TGI,"[1]; HT-29, 48 h",2.61 µM
same,CC50,"[1]; HT-29, 48 h, read-out: LC50 (the source's name)",6.53 µM
same,growth inhibition (GI),[2],Dose-dependent effect
same,GI50,"[2]; 786-0, 48 h",9.73 µM
same,TGI,"[2]; 786-0, 48 h",23.8 µM
same,growth inhibition (GI),[3],Dose-dependent effect
same,GI50,"[3]; SK-MEL-5, 48 h",11.1 µM
same,TGI,"[3]; SK-MEL-5, 48 h",23.1 µM
same,growth inhibition (GI),[4],Dose-dependent effect
same,GI50,"[4]; K562, 48 h",2.04 µM
same,TGI,"[4]; K562, 48 h",4.73 µM
same,CC50,"[4]; K562, 48 h, read-out: LC50 (the source's name)",13.6 µM
same,GI50,[5],1.29 µM
same,TGI,[5],4.36 µM
same,growth inhibition (GI),[5],Dose-dependent effect
same,growth inhibition (GI),[6],Dose-dependent effect
same,GI50,"[6]; RXF 393, 48 h",1.89 µM
same,TGI,"[6]; RXF 393, 48 h",12.8 µM
same,CC50,"[6]; RXF 393, 48 h, read-out: LC50 (the source's name)",42.3 µM
same,growth inhibition (GI),[7],Dose-dependent effect
same,GI50,"[7]; MCF7, 48 h",0.202 µM
same,TGI,"[7]; MCF7, 48 h",4.21 µM
same,growth at 10 µM,[8],-14.9%
same,growth inhibition (GI),[9],Dose-dependent effect
same,GI50,"[9]; COLO 205, 48 h",3.41 µM
same,TGI,"[9]; COLO 205, 48 h",17.1 µM
same,growth inhibition (GI),[10],Dose-dependent effect
same,GI50,"[10]; SNB-19, 48 h",7.2 µM
same,TGI,"[10]; SNB-19, 48 h",20.7 µM
same,growth inhibition (GI),[11],Dose-dependent effect
same,GI50,"[11]; SK-OV-3, 48 h",1.72 µM
same,TGI,"[11]; SK-OV-3, 48 h",20.7 µM
same,GI50,[12],0.031 µM
same,TGI,[12],5.04 µM
same,growth inhibition (GI),[13],Dose-dependent effect
same,growth inhibition (GI),[14],Dose-dependent effect
same,GI50,"[14]; SNB-75, 48 h",< 0.01 µM
same,TGI,"[14]; SNB-75, 48 h",< 0.01 µM
same,GI50,[15],3.26 µM
same,TGI,[15],16.5 µM
same,growth inhibition (GI),[15],Dose-dependent effect
same,CC50,[15]; read-out: LC50 (the source's name),40.6 µM
same,growth inhibition (GI),[16],Dose-dependent effect
same,GI50,[17],5.11 µM
same,TGI,[17],21.5 µM
same,growth inhibition (GI),[18],Dose-dependent effect
same,GI50,"[18]; DU-145, 48 h",2.38 µM
same,TGI,"[18]; DU-145, 48 h",12.9 µM
same,CC50,"[18]; DU-145, 48 h, read-out: LC50 (the source's name)",35.9 µM
same,growth inhibition (GI),[19],Dose-dependent effect
same,GI50,"[19]; OVCAR-8, 48 h",6.12 µM
same,TGI,"[19]; OVCAR-8, 48 h",21.5 µM
same,growth inhibition (GI),[20],Dose-dependent effect
same,GI50,"[20]; UACC-62, 48 h",10.8 µM
same,TGI,"[20]; UACC-62, 48 h",23 µM
same,GI50,[21],8.73 µM
same,TGI,[21],24.8 µM
same,growth inhibition (GI),[21],Dose-dependent effect
same,growth inhibition (GI),[22],Dose-dependent effect
same,GI50,[23],4.2 µM
same,TGI,[23],20.1 µM
same,growth inhibition (GI),[24],Dose-dependent effect
same,TGI,"[24]; A549, 48 h",12.6 µM
same,growth inhibition (GI),[25],Dose-dependent effect
same,GI50,[26],0.564 µM
same,TGI,[26],11.7 µM
same,growth inhibition (GI),[27],Dose-dependent effect
same,TGI,"[27]; NCI-H23, 48 h",19.7 µM
same,growth inhibition (GI),[28],Dose-dependent effect
same,GI50,"[28]; SF-539, 48 h",10.9 µM
same,TGI,"[28]; SF-539, 48 h",22.7 µM
same,CC50,"[28]; SF-539, 48 h, read-out: LC50 (the source's name)",47.7 µM
same,growth inhibition (GI),[29],Dose-dependent effect
same,TGI,"[29]; NCI-H460, 48 h",12.8 µM
